ChEMBL document CHEMBL4354843, “Structure-Based Design of a Potent and Selective Covalent Inhibitor for SRC Kinase That Targets a P-Loop Cysteine” (J Med Chem, 2020)

Key:
[1] = target: Serine/threonine-protein kinase PRP4 homolog (Homo sapiens) (UniProt Q13523); assay: Binding affinity to wild-type human partial length PRP4 (D657 to I1007 residues) expressed in bacterial expression system assessed as residual binding level at 1 uM by Kinomescan method relative to control
Summary of the method: (§1)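 Active-site-directed competition binding panel of 468 kinases (KinomeScan), compound at 1 μM. The read-out is kinase remaining bound, given as a percentage of the DMSO control. […]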

[2] = target: Fibroblast growth factor receptor 2 (Homo sapiens) (UniProt P21802); assay: Binding affinity to wild-type human partial length FGFR2 (D457 to E769 residues) expressed in bacterial expression system assessed as residual binding level at 1 uM by Kinomescan method relative to control
[3] = tested on: ALK tyrosine kinase receptor (Homo sapiens), Q9UM73 [C1156Y]; assay: Binding affinity to wild-type human partial length ALK C1156Y mutant (I1088 to E1409 residues) expressed in mammalian expression system assessed as residual binding level at 1 uM by Kinomescan method relative to control
[4] = target: Ephrin type-B receptor 2 (Homo sapiens) (UniProt P29323); assay: Binding affinity to wild-type human partial length EPHB2 (I597 to L902 residues) expressed in bacterial expression system assessed as residual binding level at 1 uM by Kinomescan method relative to control; summary of the method: as §1
Chain of Ephrin type-B receptor 2 (Homo sapiens) (P29323 whole entry, the tested form may be a part): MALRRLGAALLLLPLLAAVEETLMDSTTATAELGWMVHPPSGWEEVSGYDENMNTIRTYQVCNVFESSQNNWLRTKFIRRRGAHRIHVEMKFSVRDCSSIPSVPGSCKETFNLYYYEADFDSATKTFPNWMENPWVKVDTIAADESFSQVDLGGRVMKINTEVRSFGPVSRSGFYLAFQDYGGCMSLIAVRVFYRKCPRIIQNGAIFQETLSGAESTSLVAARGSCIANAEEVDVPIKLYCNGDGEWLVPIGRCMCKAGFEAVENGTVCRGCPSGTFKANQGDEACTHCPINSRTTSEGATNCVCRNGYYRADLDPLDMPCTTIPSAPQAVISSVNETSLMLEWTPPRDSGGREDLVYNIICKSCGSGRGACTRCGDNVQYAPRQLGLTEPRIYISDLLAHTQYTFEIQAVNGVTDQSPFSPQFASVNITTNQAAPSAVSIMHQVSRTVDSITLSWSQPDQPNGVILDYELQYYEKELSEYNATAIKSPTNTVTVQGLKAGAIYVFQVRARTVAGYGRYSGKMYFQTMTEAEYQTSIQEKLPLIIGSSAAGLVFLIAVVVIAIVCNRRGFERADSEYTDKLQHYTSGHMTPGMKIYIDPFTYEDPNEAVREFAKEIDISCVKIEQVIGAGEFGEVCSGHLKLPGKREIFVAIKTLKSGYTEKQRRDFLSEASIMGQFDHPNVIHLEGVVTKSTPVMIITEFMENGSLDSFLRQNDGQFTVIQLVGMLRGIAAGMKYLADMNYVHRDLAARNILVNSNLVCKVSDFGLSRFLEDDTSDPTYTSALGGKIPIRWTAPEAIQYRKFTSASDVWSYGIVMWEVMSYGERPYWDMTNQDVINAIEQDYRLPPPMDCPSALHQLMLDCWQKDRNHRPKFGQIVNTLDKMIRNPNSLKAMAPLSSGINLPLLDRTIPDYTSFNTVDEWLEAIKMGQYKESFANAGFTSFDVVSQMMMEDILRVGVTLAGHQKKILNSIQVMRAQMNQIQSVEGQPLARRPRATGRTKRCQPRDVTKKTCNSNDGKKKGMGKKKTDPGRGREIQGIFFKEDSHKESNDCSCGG

[5] = target: Tyrosine-protein kinase Blk (Homo sapiens) (UniProt P51451); assay: Binding affinity to wild-type human partial length BLK (G211 to L503 residues) expressed in bacterial expression system assessed as residual binding level at 1 uM by Kinomescan method relative to control
Summary of the method: (§2)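 KinomeScan, an active site-directed competition binding panel of 468 kinases. The test compound was at 1 μM. The readout is remaining kinase binding as a percentage of the DMSO control. Scores above 35% were treated as weak binding and not listed.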

[6] = target: Serine/threonine-protein kinase SBK1 (Homo sapiens) (UniProt Q52WX2); assay: Binding affinity to wild-type human partial length SBK1 (P23 to P348 residues) expressed in mammalian expression system assessed as residual binding level at 1 uM by Kinomescan method relative to control
Chain of Serine/threonine-protein kinase SBK1 (Homo sapiens) (Q52WX2 whole entry, the tested form may be a part): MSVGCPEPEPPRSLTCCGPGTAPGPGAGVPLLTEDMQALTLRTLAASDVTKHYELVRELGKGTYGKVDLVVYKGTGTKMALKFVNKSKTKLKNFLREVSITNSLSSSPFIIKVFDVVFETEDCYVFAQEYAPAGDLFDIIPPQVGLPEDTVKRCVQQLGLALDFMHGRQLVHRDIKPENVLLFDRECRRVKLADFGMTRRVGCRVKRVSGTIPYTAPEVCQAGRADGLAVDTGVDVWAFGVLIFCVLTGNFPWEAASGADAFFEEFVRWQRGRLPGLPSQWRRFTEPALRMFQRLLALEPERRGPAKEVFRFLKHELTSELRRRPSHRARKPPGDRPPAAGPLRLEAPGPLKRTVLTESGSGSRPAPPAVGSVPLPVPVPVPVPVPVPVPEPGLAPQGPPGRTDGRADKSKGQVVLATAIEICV

[7] = target: LIM domain kinase 2 (Homo sapiens) (UniProt P53671); assay: Binding affinity to wild-type human full length LIMK2 (M1 to P638 residues) expressed in bacterial expression system assessed as residual binding level at 1 uM by Kinomescan method relative to control
Chain of LIM domain kinase 2 (Homo sapiens) (P53671 whole entry, looked up, the tested form may be a part): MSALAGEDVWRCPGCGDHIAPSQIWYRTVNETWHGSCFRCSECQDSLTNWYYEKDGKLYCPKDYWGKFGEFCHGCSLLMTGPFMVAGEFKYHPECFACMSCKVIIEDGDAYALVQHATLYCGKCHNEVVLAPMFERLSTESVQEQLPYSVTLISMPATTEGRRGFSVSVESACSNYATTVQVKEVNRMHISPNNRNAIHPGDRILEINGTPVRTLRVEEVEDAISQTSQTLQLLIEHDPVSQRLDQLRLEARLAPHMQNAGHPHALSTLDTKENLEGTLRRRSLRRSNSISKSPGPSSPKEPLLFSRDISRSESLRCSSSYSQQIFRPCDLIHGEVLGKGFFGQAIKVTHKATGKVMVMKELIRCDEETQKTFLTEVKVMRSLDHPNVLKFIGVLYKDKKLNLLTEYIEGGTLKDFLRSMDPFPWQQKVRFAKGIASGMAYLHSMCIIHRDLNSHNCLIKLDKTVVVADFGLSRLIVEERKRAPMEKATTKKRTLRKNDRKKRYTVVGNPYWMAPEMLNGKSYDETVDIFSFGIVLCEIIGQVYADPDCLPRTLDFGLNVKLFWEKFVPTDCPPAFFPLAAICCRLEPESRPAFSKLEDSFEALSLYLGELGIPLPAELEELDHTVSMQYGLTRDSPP
Summary of the method: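 Active-site-directed KinomeScan competition binding panel covering 468 kinases, compound tested at 1 μM. Each readout is the kinase signal remaining with compound, expressed as a percentage of the DMSO control. […]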

[8] = target: Dual specificity mitogen-activated protein kinase kinase 1 (Homo sapiens) (UniProt Q02750); assay: Binding affinity to wild-type human full length MEK1 (M1 to V393 residues) expressed in mammalian expression system assessed as residual binding level at 1 uM by Kinomescan method relative to control; summary of the method: as §2
[9] = tested on: Tyrosine-protein kinase ABL1 (Homo sapiens), P00519 [F317L]; assay: Binding affinity to human non-phosphorylated ABL1 F317L mutant (S229 to K512 residues) expressed in mammalian expression system assessed as residual binding level at 1 uM by Kinomescan method relative to control
Chain of Tyrosine-protein kinase ABL1 (Homo sapiens), P00519 [F317L] (P00519 whole entry F317L, the tested form may be a part): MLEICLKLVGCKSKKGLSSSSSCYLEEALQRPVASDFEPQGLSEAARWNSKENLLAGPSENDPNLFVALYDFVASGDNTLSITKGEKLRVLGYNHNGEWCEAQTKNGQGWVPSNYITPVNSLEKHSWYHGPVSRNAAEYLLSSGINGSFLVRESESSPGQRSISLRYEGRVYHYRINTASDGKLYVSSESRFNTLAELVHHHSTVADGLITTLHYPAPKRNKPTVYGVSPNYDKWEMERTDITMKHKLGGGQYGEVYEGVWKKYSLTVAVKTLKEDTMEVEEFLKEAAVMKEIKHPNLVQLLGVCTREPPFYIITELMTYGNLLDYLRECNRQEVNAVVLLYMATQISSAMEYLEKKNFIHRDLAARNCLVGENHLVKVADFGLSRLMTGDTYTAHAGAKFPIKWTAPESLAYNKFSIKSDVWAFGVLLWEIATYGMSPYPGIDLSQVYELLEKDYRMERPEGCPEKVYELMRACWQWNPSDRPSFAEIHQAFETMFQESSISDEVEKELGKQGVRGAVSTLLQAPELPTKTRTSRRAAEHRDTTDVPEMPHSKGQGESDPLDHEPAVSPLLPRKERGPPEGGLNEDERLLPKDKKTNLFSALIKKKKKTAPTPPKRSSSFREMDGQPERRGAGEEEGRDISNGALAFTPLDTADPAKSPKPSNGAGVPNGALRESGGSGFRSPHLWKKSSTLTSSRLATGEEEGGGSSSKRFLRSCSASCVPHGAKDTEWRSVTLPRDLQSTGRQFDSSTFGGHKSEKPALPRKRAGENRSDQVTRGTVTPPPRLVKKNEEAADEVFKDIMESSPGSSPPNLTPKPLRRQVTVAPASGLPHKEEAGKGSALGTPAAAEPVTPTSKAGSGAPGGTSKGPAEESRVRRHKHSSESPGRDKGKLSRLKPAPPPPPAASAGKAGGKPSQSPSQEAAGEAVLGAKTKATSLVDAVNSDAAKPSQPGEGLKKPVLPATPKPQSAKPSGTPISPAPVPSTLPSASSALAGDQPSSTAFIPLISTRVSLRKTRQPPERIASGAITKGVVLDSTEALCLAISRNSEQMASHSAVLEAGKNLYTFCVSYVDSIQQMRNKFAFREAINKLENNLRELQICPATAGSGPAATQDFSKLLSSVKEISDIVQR
Summary of the method: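 KinomeScan active site-directed competition binding panel (468 kinases), compound tested at 1 μM. Result expressed as remaining kinase signal versus DMSO control (percent of control).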

[10] = target: Mitogen-activated protein kinase kinase kinase 13 (Homo sapiens) (UniProt O43283); assay: Binding affinity to wild-type human full length LZK (M1 to W966 residues) expressed in mammalian expression system assessed as residual binding level at 1 uM by Kinomescan method relative to control
Chain of Mitogen-activated protein kinase kinase kinase 13 (Homo sapiens) (O43283 whole entry, the tested form may be a part): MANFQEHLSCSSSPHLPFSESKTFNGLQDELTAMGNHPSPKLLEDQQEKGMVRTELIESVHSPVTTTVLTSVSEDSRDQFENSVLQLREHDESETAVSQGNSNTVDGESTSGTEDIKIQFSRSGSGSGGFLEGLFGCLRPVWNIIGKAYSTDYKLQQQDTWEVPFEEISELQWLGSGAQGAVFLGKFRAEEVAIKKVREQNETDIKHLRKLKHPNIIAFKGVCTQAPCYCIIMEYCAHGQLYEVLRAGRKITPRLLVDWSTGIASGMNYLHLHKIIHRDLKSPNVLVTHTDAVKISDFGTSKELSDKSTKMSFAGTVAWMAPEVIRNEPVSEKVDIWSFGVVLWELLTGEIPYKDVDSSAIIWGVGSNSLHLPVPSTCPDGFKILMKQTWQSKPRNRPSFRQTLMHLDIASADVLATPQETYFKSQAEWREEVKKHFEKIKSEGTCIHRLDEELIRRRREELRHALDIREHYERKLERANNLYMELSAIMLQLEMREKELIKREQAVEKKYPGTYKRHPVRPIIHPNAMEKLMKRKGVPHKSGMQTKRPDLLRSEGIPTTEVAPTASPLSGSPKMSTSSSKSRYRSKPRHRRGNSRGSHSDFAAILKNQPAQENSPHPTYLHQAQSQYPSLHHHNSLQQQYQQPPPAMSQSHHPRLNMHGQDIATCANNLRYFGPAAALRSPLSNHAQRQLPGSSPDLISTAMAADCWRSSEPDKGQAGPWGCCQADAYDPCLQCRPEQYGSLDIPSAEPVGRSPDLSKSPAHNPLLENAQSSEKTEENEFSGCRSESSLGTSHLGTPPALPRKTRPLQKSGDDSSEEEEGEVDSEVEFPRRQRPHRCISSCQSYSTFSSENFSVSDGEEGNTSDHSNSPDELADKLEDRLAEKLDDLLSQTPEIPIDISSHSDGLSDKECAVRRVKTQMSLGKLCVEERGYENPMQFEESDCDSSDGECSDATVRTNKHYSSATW
Summary of the method: (§3)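 Active-site-directed competition binding panel (KinomeScan) covering 468 kinases. Test agent was screened at 1 μM. The read-out is the remaining kinase signal expressed relative to a DMSO control. Scores above 35%, taken as weak binding, were not reported.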

[11] = target: Ribosomal protein S6 kinase alpha-6 (Homo sapiens) (UniProt Q9UK32); assay: Binding affinity to wild-type human partial length N- terminal RSK4 kinase domain 1 (M1 to E397 residues) expressed in mammalian expression system assessed as residual binding level at 1 uM by Kinomescan method relative to control; summary of the method: as §1
Chain of Ribosomal protein S6 kinase alpha-6 (Homo sapiens) (Q9UK32 whole entry, the tested form may be a part): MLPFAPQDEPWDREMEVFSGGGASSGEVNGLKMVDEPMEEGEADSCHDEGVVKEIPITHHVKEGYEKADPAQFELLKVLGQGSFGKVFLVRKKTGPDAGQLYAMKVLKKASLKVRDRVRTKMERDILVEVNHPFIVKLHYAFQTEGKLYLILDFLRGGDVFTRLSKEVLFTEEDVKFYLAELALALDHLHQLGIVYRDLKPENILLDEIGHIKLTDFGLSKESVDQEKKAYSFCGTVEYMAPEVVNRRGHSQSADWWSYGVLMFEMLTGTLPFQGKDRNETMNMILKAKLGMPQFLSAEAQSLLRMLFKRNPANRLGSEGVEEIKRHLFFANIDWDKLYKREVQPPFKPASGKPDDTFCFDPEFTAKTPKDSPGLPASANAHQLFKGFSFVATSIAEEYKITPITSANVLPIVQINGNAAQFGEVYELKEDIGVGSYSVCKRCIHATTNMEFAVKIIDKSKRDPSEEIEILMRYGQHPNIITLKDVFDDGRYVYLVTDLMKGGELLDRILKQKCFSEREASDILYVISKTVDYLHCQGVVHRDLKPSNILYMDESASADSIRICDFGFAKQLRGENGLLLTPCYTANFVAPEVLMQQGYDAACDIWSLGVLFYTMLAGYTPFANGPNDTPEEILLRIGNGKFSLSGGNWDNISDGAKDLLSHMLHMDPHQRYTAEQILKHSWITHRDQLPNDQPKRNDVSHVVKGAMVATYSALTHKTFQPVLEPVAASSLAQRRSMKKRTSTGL

[12] = target: Phosphatidylinositol 4-phosphate 3-kinase C2 domain-containing subunit beta (Homo sapiens) (UniProt O00750); assay: Binding affinity to wild-type human partial length PIK3C2B (M1 to L1634 residues) expressed in mammalian expression system assessed as residual binding level at 1 uM by Kinomescan method relative to control
[13] = target: Protein-tyrosine kinase 2-beta (Homo sapiens) (UniProt Q14289); assay: Binding affinity to wild-type human full length PYK2 (M1 to E967 residues) expressed in bacterial expression system assessed as residual binding level at 1 uM by Kinomescan method relative to control; summary of the method: as §3
[14] = target: High affinity nerve growth factor receptor (Homo sapiens) (UniProt P04629); assay: Binding affinity to wild-type human partial length TRKA (G475 to G790 residues) expressed in mammalian expression system assessed as residual binding level at 1 uM by Kinomescan method relative to control
[15] = target: Fibroblast growth factor receptor 4 (Homo sapiens) (UniProt P22455); assay: Binding affinity to wild-type human partial length FGFR4 (G402 to E713 residues) expressed in bacterial expression system assessed as residual binding level at 1 uM by Kinomescan method relative to control
[16] = target: Serine/threonine-protein kinase ULK1 (Homo sapiens) (UniProt O75385); assay: Binding affinity to wild-type human partial length ULK1 (M1 to T309 residues) expressed in mammalian expression system assessed as residual binding level at 1 uM by Kinomescan method relative to control
[17] = target: Serine/threonine-protein kinase LATS1 (Homo sapiens) (UniProt O95835); assay: Binding affinity to wild-type human partial length LATS1 (Q678 to V1130 residues) expressed in bacterial expression system assessed as residual binding level at 1 uM by Kinomescan method relative to control
[18] = target: Tyrosine-protein kinase JAK2 (Homo sapiens) (UniProt O60674); assay: Binding affinity to wild-type human partial length JAK2 JH1 catalytic domain (A829 to G1132 residues) expressed in mammalian expression system assessed as residual binding level at 1 uM by Kinomescan method relative to control; summary of the method: as §1
[19] = target: Tyrosine-protein kinase Fer (Homo sapiens) (UniProt P16591); assay: Binding affinity to wild-type human partial length FER (S542 to T822 residues) expressed in bacterial expression system assessed as residual binding level at 1 uM by Kinomescan method relative to control
[20] = target: Serine/threonine-protein kinase RIO1 (Homo sapiens) (UniProt Q9BRS2); assay: Binding affinity to wild-type human full length RIOK1 (M1 to K568 residues) expressed in bacterial expression system assessed as residual binding level at 1 uM by Kinomescan method relative to control
Summary of the method: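 Active-site-directed competition binding screen across a 468-kinase panel, run with the test compound at 1 μM. The read-out is the kinase signal remaining relative to a DMSO control, reported as a percentage. […]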

C=CC(=O)Nc1ccccc1Nc1nc(Nc2ccc(N3CCN(C)CC3)cc2)ncc1C(=O)Nc1c(C)cccc1Cl
Activity [1]: 81%
Activity [2]: 95%
Activity [3]: 99%
Activity [4]: 59%
Activity [5]: 0.15%
Activity [6]: 100%
Activity [7]: 100%
Activity [8]: 93%
Activity [9]: 0.9%
Activity [10]: 91%
Activity [11]: 77%
Activity [12]: 100%
Activity [13]: 100%
Activity [14]: 100%
Activity [15]: 100%
Activity [16]: 100%
Activity [17]: 100%
Activity [18]: 90%
Activity [19]: 100%
Activity [20]: 100%
